From publication PMC4481138 (Nuclear medicine and biology, 2015)
One block for each compound: values may come before it.

Assays:
[1] = Paired-label biodistribution in normal mice; format: in vivo, Balb/c mice; details: for heart uptake after DMI pretreatment as percent of controls: experiment [^18F]FPOBBG / [^125I]MIBG; for heart uptake after DMI pretreatment: DMI 10 mg per kg i.p. 30 min before tracer
How it was run: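 Balb/c mice received the radiotracer pair in 100 μL PBS via tail vein: 185 kBq radioiodinated reference plus 296 kBq 18F test compound. Groups of 5 were killed by isoflurane overdose at 1, 2 and 4 h. Organs and blood were blot-dried, weighed and dual-channel gamma counted, giving %ID/g. For blocking, DMI 10 mg per kg i.p. was given 30 min pre-tracer, with sacrifice 1 h later. Co-administered agents were compared by paired 2-tailed t-test.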

[2] = biological target: norepinephrine transporter (NET) (Bos taurus, UniProt P51143); format: cell-based, human; details: read-out: IC50, competitive inhibition of [^125I]MIBG uptake; UVW-NAT cells, 2 h at 37 °C, unlabeled compound 10^−9 to 10^−3 M
How it was run: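 UVW-NAT cells (NET-transfected human glioma; MEM, 10% FCS, 1 g/L geneticin) seeded at 8 × 10^4/well and held overnight at 37 °C. After cold-PBS washes, fresh medium, [125I]MIBG (3.7 kBq) and unlabeled competitor (10−9 to 10−3 M final) were added for 2 h at 37 °C. Cells were washed, lysed in 1 N NaOH and gamma-counted with supernatants and input standards. IC50 came from nonlinear regression of uptake versus concentration.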

[3] = tested on: SK-N-BE(2c) human neuroblastoma cells; experiment: Paired-label uptake by NET-expressing tumor cells; format: cell-based; details: SK-N-BE(2c) cells, 2 h, 37 °C, absence of inhibitor, paired-label [^18F]FPOIBG / [^125I]MIBG
How it was run: (§1)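 Cells were seeded at 5 × 10^5/well and held overnight at 37 °C, 5% CO2 (SK-N-SH: RPMI 1640 + FCS; SK-N-BE(2c): DMEM, 15% FCS; UVW-NAT: MEM, 10% FCS, 1 g/L geneticin), then PBS-washed into fresh medium. Tracers were co-incubated 2 h at 37 °C (~3.7 kBq radioiodinated, 18.5 kBq 18F). Parallel desipramine wells gave non-specific uptake. NaOH lysates and supernatants were dual-label gamma-counted and reported as % input dose.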

[4] = cited from earlier work
[5] = tested on: UVW human glioma cells transfected to express NET (UVW-NAT); experiment: Paired-label uptake by NET-expressing tumor cells; format: cell-based; details: 2 h, 37 °C, absence of inhibitor, paired-label [^18F]FPOIBG / [^125I]MIBG
How it was run: as §1

[6] = tested on: SK-N-SH human neuroblastoma cells; experiment: Paired-label uptake by NET-expressing tumor cells; format: cell-based; details: 2 h, 37 °C, absence of inhibitor, paired-label [^18F]FPOIBG / [^125I]MIBG
How it was run: as §1

UVW-NAT cells = details: cited from earlier work
[7] = tested on: three NET-expressing cell lines (SK-N-SH, UVW-NAT, SK-N-BE(2c)); format: cell-based, human; details: 2 and 4 h, specific uptake (Figure 3)
How it was run: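 NET-expressing human cells (SK-N-SH, SK-N-BE(2c), NET-transfected UVW glioma) were plated at 5 × 10^5 per well and cultured overnight at 37°C, 5% CO2. They were washed, given fresh medium and incubated with the radioiodine pair (about 3.7 kBq each) at 37°C for 2 and 4 h, with or without desipramine. After cold PBS washes, cells were lysed with 1 N NaOH at 37°C, 10 min twice. Dual-label gamma counting gave cell-associated fraction of total radioactivity.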

SK-N-SH cells = details: cited from earlier work
[8] = tested on: PC-12 rat pheochromocytoma xenografts; details: 8 h, single label format, PC-12 xenograft mice; cited from earlier work
[9] = i.v., 1 h, no DMI (controls), paired-label
[10] = i.v., 2 h, paired-label [^18F]FPOBBG / [^125I]MIBG
[11] = i.v., 4 h, paired-label [^18F]FPOBBG / [^125I]MIBG

norepinephrine transporter (NET), sequence (P51143 whole entry): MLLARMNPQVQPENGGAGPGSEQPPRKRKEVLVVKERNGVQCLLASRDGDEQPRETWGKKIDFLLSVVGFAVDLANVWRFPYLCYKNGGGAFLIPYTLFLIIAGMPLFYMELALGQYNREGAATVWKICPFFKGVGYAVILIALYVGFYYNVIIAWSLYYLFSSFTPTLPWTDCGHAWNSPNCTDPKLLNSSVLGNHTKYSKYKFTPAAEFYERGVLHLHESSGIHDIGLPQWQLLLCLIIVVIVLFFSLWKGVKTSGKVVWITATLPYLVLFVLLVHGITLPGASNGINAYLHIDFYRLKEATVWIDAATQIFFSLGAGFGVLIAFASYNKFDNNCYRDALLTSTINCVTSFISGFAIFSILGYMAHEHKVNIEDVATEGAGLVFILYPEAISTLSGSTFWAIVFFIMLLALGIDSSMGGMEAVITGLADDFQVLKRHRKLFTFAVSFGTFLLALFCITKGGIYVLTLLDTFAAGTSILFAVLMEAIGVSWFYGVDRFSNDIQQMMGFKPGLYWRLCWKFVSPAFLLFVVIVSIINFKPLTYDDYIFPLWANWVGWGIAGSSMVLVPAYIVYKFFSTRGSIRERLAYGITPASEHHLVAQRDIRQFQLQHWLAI

SMILES: N=C(N)NCc1cccc([131I])c1 [[^131I]MIBG]
reduction of heart uptake by DMI ([1]; 1 h, experiment with co-injected [^125I]FPOIBG): 51%

SMILES: N=C(N)NCc1cccc(I)c1 [MIBG, meta-iodobenzylguanidine]
IC50 [2]: 1.5 ± 1.1 µM

SMILES: NC(N)=NCc1cccc([125I])c1 [[^125I]MIBG]
uptake (cell-associated radioactivity as percentage of input dose) [3]: 66.3 ± 3.6%
heart uptake after DMI pretreatment as percent of controls ([1]; 1 h): 69%
heart uptake after DMI pretreatment as percent of control values ([1]; 1 h, experiment with co-injected [^18F]FPOIBG): 57%
heart uptake [1, 9]: 18.7 ± 7.7 % ID/g
heart uptake [1, 10]: 16.1 ± 1.4 % ID/g
heart uptake [1, 11]: 10.2 ± 0.9 % ID/g
reduction of myocardial uptake by DMI pretreatment [4]: 42 ± 4%
uptake (cell-associated radioactivity as percentage of input dose) [5]: 82.7 ± 8.9%
uptake (cell-associated radioactivity as percentage of input dose) [6]: 57.3 ± 8.1%

SMILES: N=C(N)NCc1cccc([131I])c1 [MIBG, meta-iodobenzylguanidine]
uptake in UVW-NAT cells compared to that in SK-N-BE(2c) (UVW-NAT cells): two-fold higher

SMILES: N=C(N)NCc1ccc(OCCCF)c(I)c1 [FPOIBG, 4-(3-Fluoropropoxy)-3-iodobenzylguanidine]
IC50 [2]: 20 ± 0.1 µM

SMILES: N=C(N)NCc1ccc([18F])c(I)c1 [[^18F]FIBG, 4-[^18F]fluoro-3-iodobenzylguanidine]
uptake in SK-N-SH cells, higher than that of co-incubated n.c.a. [^125I]MIBG (SK-N-SH cells): about 15%

SMILES: NC(N)=NCc1cccc([76Br])c1 [[^76Br]MBBG, ^76Br-meta-bromobenzylguanidine]
reduction of myocardial uptake by DMI pretreatment [4]: 64 ± 3%
uptake in both tumor and heart relative to [^123I]MIBG [8]: about 4 fold

Further lines, with some results ahead:

heart uptake after DMI pretreatment as percent of controls ([1]; 1 h): 73%
heart uptake [1, 9]: 21.1 ± 5.6 % ID/g
heart uptake [1, 10]: 20.1 ± 2.4 % ID/g
heart uptake [1, 11]: 16.5 ± 2.3 % ID/g
SMILES: N=C(N)NCc1ccc(OCCC[18F])c(Br)c1 [[^18F]FPOBBG, 4-(3-[^18F]Fluoropropoxy)-3-bromobenzylguanidine]

IC50 [2]: 11 ± 2.9 µM
SMILES: N=C(N)NCc1ccc(OCCCF)c(Br)c1 [FPOBBG, 4-(3-Fluoropropoxy)-3-bromobenzylguanidine]

hepatic (liver) uptake compared with co-injected radioiodinated MIBG [1]: lower liver uptake
heart uptake after DMI pretreatment ([1]; 1 h): 17.8 ± 1.8 % ID/g
thyroid uptake (indicator of deiodination) ([1]; compared with [^131I]MIBG): relatively low
heart uptake as percent of that of [^131I]MIBG ([1]; i.v., 1–4 h, paired-label): 41–61%
SMILES: N=C(N)NCc1ccc(OCCCF)c([125I])c1 [[^125I]FPOIBG, 4-(3-Fluoropropoxy)-3-[^125I]iodobenzylguanidine]
uptake as percent of [^131I]MIBG [7]: 31–53%

heart uptake after DMI pretreatment ([1]; 1 h): 13.2 ± 3.3 % ID/g
bone uptake relative to that of [^18F]FPOBBG ([1]; 4 h, indicator of defluorination): about 4 fold
myocardial uptake as percent of that of [^125I]MIBG ([1]; i.v., three time points (1, 2, 4 h), paired-label): 72–74%
SMILES: N=C(N)NCc1ccc(OCCC[18F])c(I)c1 [[^18F]FPOIBG, 4-(3-[^18F]Fluoropropoxy)-3-iodobenzylguanidine]
uptake (cell-associated radioactivity as percentage of input dose) [3]: 13.3 ± 2.5%
uptake (cell-associated radioactivity as percentage of input dose) [5]: 39.6 ± 13.4%
uptake (cell-associated radioactivity as percentage of input dose) [6]: 10.2 ± 1.5%
